Test results: ChEMBL document CHEMBL3351269, “Phenylimidazoles as potent and selective inhibitors of coagulation factor XIa with in vivo antithrombotic activity” (J Med Chem, 2014)

How the values were obtained:
Plasma kallikrein = Plasma kallikrein (Homo sapiens, UniProt P03952); experiment: Inhibition of human plasma kallikrein using H-D-Pro-Phe-Arg-pNA as substrate
In short: (§1)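 Purified human enzymes; reaction started by adding enzyme to substrate with or without inhibitor, excess substrate and inhibitor over enzyme, 1% DMSO, room temperature, 10–120 min. pNA read at 405 nm. FXIa, FXIIa and chymotrypsin in HEPES pH 7.4 with NaCl, KCl and PEG; FXa and kallikrein in phosphate pH 7.5; FVIIa in HEPES with CaCl2. IC50 from duplicates over 8–11 concentrations, converted to Ki assuming competitive inhibition.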

[1] = Anticoagulant activity in healthy human plasma assessed as concentration required to 2 fold prolong clotting time by aPTT assay; assay type: functional
In short: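 Citrated human plasma from healthy volunteers (one-tenth volume 0.11 M buffered citrate; spun 2000g, 10 min, kept on ice). Inhibitor from 10 mM DMSO stock, diluted in plasma, up to seven concentrations. aPTT with Alexin: plasma warmed 1 min at 37 °C, reagent added, CaCl2 2 min later. Duplicates, as ratio to baseline. EC2x by linear interpolation, as total plasma concentration.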

Coagulation factor VII = biological target: T1, Coagulation factor VII (Homo sapiens, UniProt P08709); experiment: Inhibition of human coagulation factor 7a using H-(D)-Ile-Pro-Arg-pNA as substrate by spectrophotometric analysis; in short: as §1
T1 sequence (P08709 whole entry): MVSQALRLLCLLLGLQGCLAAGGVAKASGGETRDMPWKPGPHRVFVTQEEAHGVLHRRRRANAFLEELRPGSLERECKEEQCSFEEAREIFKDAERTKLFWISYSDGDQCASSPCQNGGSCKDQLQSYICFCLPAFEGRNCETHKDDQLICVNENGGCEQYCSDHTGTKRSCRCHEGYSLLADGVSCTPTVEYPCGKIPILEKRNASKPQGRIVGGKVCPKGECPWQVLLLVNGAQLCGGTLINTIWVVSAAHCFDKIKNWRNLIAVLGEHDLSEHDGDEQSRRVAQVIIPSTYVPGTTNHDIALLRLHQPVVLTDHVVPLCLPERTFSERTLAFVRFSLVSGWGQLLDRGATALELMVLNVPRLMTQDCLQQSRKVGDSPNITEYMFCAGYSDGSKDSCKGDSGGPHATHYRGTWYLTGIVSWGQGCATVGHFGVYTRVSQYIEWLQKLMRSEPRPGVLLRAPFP

Coagulation factor X = Coagulation factor X (Homo sapiens, UniProt P00742); experiment: Inhibition of human coagulation factor 10a using N-benzoyl-Ile-Glu-(OH, OMe)-Gly-Arg-pNA as substrate by spectrophotometric analysis; in short: as §1
Coagulation factor XI = Coagulation factor XI (Homo sapiens, UniProt P03951); experiment: Inhibition of human coagulation factor 11a using p-nitroaniline as substrate assessed as substrate hydrolysis by spectrophotometrically; in short: as §1
[2] = Solubility of the compound in 100 mM phosphate buffer at pH 7.4; assay type: physicochemical
In short: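 Solubility of the amorphous bis-HCl salt in 100 mM phosphate buffer, pH 7.4.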

Oryctolagus cuniculus = experiment: Antithrombotic activity in iv dosed New Zealand male rabbit AV-shunt thrombosis model assessed as inhibition of thrombus formation infused at 1 mg/kg/hr; assay type: functional; details: read-out: ID50 (the source's name)

Sequence of Coagulation factor XI (P03951 19-387 limits assumed): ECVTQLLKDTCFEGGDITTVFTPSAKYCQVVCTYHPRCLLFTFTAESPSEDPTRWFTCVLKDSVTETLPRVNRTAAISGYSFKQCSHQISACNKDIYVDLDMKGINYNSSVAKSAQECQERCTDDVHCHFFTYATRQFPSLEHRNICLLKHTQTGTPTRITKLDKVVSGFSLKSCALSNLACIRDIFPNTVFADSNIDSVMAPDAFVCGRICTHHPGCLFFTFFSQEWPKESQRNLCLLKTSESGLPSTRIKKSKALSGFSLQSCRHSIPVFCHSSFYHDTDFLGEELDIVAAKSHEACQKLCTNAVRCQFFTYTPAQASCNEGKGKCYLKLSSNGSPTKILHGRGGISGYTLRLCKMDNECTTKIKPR
Sequence of Coagulation factor XI (P03951 388-625 limits assumed): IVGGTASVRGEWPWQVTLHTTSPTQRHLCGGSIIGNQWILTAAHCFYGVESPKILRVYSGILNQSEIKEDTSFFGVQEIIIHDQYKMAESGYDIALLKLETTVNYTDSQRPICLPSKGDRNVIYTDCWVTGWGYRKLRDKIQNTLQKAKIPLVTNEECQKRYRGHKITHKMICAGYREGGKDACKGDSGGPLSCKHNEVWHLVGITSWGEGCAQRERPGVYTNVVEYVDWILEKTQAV
Sequence of Plasma kallikrein (P03952 20-390 limits assumed): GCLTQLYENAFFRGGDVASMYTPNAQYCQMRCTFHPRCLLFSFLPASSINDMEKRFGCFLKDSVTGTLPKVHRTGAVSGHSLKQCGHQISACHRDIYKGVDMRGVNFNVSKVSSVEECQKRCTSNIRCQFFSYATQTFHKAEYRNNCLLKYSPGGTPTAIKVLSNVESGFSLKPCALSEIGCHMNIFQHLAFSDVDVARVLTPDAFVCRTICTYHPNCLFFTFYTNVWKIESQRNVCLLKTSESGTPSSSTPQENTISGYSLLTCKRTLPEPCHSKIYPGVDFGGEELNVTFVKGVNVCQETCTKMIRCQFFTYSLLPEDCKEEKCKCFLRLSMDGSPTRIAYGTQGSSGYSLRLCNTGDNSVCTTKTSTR
Sequence of Plasma kallikrein (P03952 391-638 limits assumed): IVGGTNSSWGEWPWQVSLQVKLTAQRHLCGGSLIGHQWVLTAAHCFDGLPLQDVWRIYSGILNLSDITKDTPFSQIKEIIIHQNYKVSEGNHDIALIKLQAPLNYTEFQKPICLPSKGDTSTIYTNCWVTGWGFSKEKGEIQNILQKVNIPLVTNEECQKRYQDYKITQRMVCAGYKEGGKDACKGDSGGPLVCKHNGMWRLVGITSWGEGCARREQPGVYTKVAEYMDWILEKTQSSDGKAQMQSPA
Sequence of Coagulation factor X (P00742 41-179 limits assumed): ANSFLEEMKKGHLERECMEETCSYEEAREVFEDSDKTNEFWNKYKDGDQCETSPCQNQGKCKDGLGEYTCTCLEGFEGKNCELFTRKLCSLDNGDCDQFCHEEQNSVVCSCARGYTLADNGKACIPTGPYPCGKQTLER
Sequence of Coagulation factor X (P00742 235-488 limits assumed): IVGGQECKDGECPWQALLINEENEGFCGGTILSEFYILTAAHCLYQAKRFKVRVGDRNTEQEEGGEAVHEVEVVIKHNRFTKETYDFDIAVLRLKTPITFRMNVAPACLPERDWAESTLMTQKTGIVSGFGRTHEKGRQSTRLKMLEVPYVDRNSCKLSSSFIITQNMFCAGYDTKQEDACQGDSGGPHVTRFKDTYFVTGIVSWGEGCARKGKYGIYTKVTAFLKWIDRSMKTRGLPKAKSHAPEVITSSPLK

In the case of NC[C@H]1CC[C@H](C(=O)N[C@@H](Cc2ccccc2)c2nc(-c3ccc(C(N)=O)cc3)c(Cl)[nH]2)CC1.O=C(O)C(F)(F)F, the Ki (Plasma kallikrein) is reported as 20 nM, the 2aPTT [1] is reported as 6 µM and the Ki (Coagulation factor VII) is reported as greater than 10900 nM. The Ki (Coagulation factor X) was greater than 9000 nM and the Ki (Coagulation factor XI) was 4 nM.
For NC[C@H]1CC[C@H](C(=O)N[C@@H](Cc2ccccc2)c2nn(-c3ccccc3)c(=O)[nH]2)CC1, the Ki (Plasma kallikrein) was 4820 nM and the Ki (Coagulation factor XI) was 3070 nM.
For N#Cc1ccc(-c2c[nH]c([C@H](Cc3ccccc3)NC(=O)[C@H]3CC[C@H](CN)CC3)n2)cc1, the Ki (Plasma kallikrein) was 940 nM, the Ki (Coagulation factor VII) was greater than 10900 nM and the Ki (Coagulation factor X) was greater than 8180 nM. It also gave a Ki (Coagulation factor XI) of 230 nM.
NC[C@H]1CC[C@H](C(=O)N[C@@H](Cc2ccccc2)c2nc(-c3cccc(C(N)=O)c3)c[nH]2)CC1 gave a Ki (Plasma kallikrein) of 910 nM, a Ki (Coagulation factor VII) greater than 10900 nM and a Ki (Coagulation factor X) greater than 8180 nM. The Ki (Coagulation factor XI) was 1100 nM.
NC[C@H]1CC[C@H](C(=O)N[C@@H](Cc2ccccc2)c2nc(-c3ccc4c(N)n[nH]c4c3)c[nH]2)CC1.O=C(O)C(F)(F)F showed a Ki (Plasma kallikrein) of 50 nM, a 2aPTT [1] of 2 µM and a Ki (Coagulation factor VII) greater than 10900 nM. For the same molecule, the Ki (Coagulation factor X) was greater than 8180 nM and the Ki (Coagulation factor XI) was 3 nM.
Cl.NC[C@H]1CC[C@H](C(=O)N[C@@H](Cc2ccccc2)c2nc(-c3ccc4c(N)n[nH]c4c3)c(Cl)[nH]2)CC1 showed a solubility [2] of 946 µg/mL and an ED50 (Oryctolagus cuniculus) of 0.6 mg/kg.
CN(C)C(=O)c1ccc(-c2c[nH]c([C@H](Cc3ccccc3)NC(=O)[C@H]3CC[C@H](CN)CC3)n2)cc1 gave a Ki (Plasma kallikrein) of 5270 nM, a Ki (Coagulation factor VII) greater than 10900 nM and a Ki (Coagulation factor X) greater than 8180 nM. It also gave a Ki (Coagulation factor XI) of 2860 nM.
Work on CCOC(=O)Cc1cccc(-c2c[nH]c([C@H](Cc3ccccc3)NC(=O)[C@H]3CC[C@H](CN)CC3)n2)c1 yielded a Ki (Plasma kallikrein) of 1470 nM, a Ki (Coagulation factor VII) greater than 10900 nM and a Ki (Coagulation factor X) greater than 8180 nM. For the same molecule, the Ki (Coagulation factor XI) was 630 nM.
For NC[C@H]1CC[C@H](C(=O)N[C@@H](Cc2ccccc2)c2nc(-c3ccc4c(N)n[nH]c4c3)c(F)[nH]2)CC1.O=C(O)C(F)(F)F, the Ki (Plasma kallikrein) was 2 nM, the 2aPTT [1] was 0.5 µM and the Ki (Coagulation factor VII) was 6200 nM. For the same molecule, the Ki (Coagulation factor X) was greater than 8180 nM and the Ki (Coagulation factor XI) was 0.3 nM.
Molecule CCOC(=O)Cc1ccc(-c2c[nH]c([C@H](Cc3ccccc3)NC(=O)[C@H]3CC[C@H](CN)CC3)n2)cc1 has a Ki (Plasma kallikrein) of 1360 nM, a Ki (Coagulation factor VII) greater than 10900 nM and a Ki (Coagulation factor X) greater than 8180 nM. For the same molecule, the Ki (Coagulation factor XI) was 495 nM.
Molecule NC[C@H]1CC[C@H](C(=O)N[C@@H](Cc2ccccc2)c2ncc(-c3ccccc3)o2)CC1 has a Ki (Plasma kallikrein) of 3440 nM and a Ki (Coagulation factor XI) of 1440 nM.
For NC[C@H]1CC[C@H](C(=O)N[C@@H](Cc2ccccc2)c2nc(-c3ccc(C(N)=O)cc3)c(Br)[nH]2)CC1.O=C(O)C(F)(F)F, the Ki (Plasma kallikrein) was 45 nM, the 2aPTT [1] was 10 µM and the Ki (Coagulation factor VII) was greater than 10900 nM. The Ki (Coagulation factor X) was greater than 8180 nM and the Ki (Coagulation factor XI) was 9 nM.
Work on N#Cc1cccc(-c2c[nH]c([C@H](Cc3ccccc3)NC(=O)[C@H]3CC[C@H](CN)CC3)n2)c1 yielded a Ki (Plasma kallikrein) of 1170 nM, a Ki (Coagulation factor VII) greater than 10900 nM and a Ki (Coagulation factor X) greater than 8180 nM. For the same molecule, the Ki (Coagulation factor XI) was 1120 nM.
NC[C@H]1CC[C@H](C(=O)N[C@@H](Cc2ccccc2)c2cc(-c3ccccc3)n[nH]2)CC1 gave a Ki (Plasma kallikrein) of 5020 nM and a Ki (Coagulation factor XI) of 6940 nM.
Work on NC[C@H]1CC[C@H](C(=O)N[C@@H](Cc2ccccc2)c2nc(-c3ccccc3)c[nH]2)CC1.O=C(O)C(F)(F)F yielded a Ki (Plasma kallikrein) of 330 nM, a 2aPTT [1] greater than 40 µM and a Ki (Coagulation factor VII) greater than 10900 nM. For the same molecule, the Ki (Coagulation factor X) was greater than 8180 nM and the Ki (Coagulation factor XI) was 120 nM.
Molecule NC[C@H]1CC[C@H](C(=O)N[C@@H](Cc2ccccc2)c2nc(-c3ccc(C(N)=O)cc3)c(F)[nH]2)CC1.O=C(O)C(F)(F)F has a Ki (Plasma kallikrein) of 8 nM, a 2aPTT [1] of 2 µM and a Ki (Coagulation factor VII) greater than 13400 nM. The Ki (Coagulation factor X) was 1370 nM and the Ki (Coagulation factor XI) was 3 nM.
Work on NC[C@H]1CC[C@H](C(=O)N[C@@H](Cc2ccccc2)c2nc(-c3ccccc3)n[nH]2)CC1 yielded a Ki (Plasma kallikrein) of 2220 nM and a Ki (Coagulation factor XI) of 980 nM.
For NC[C@H]1CC[C@H](C(=O)N[C@@H](Cc2ccccc2)c2nc(-c3ccc(CC(N)=O)cc3)c[nH]2)CC1 (mixture of isomers), the Ki (Plasma kallikrein) was 1310 nM, the Ki (Coagulation factor VII) was greater than 10900 nM and the Ki (Coagulation factor X) was greater than 8180 nM. The Ki (Coagulation factor XI) was 400 nM.
Work on NC[C@H]1CC[C@H](C(=O)N[C@@H](Cc2ccccc2)c2nc(-c3cccc(CC(=O)O)c3)c[nH]2)CC1 yielded a Ki (Plasma kallikrein) of 920 nM, a Ki (Coagulation factor VII) greater than 10900 nM and a Ki (Coagulation factor X) greater than 8180 nM. It also gave a Ki (Coagulation factor XI) of 275 nM.
In the case of NC[C@H]1CC[C@H](C(=O)N[C@@H](Cc2ccccc2)c2c[nH]c(-c3ccccc3)n2)CC1, the Ki (Plasma kallikrein) is reported as 4500 nM and the Ki (Coagulation factor XI) is reported as 1640 nM.
NC[C@H]1CC[C@H](C(=O)N[C@@H](Cc2ccccc2)c2nc(-c3ccc(C(N)=O)cc3)c[nH]2)CC1.O=C(O)C(F)(F)F gave a Ki (Plasma kallikrein) of 60 nM, a 2aPTT [1] greater than 40 µM and a Ki (Coagulation factor VII) greater than 10900 nM. It also gave a Ki (Coagulation factor X) greater than 9000 nM and a Ki (Coagulation factor XI) of 30 nM.
In the case of NC[C@H]1CC[C@H](C(=O)N[C@@H](Cc2ccccc2)c2nc(-c3ccc(S(N)(=O)=O)cc3)c[nH]2)CC1, the Ki (Plasma kallikrein) is reported as 5540 nM, the Ki (Coagulation factor VII) is reported as greater than 10900 nM and the Ki (Coagulation factor X) is reported as greater than 8180 nM. For the same molecule, the Ki (Coagulation factor XI) was 1340 nM.
For NC[C@H]1CC[C@H](C(=O)N[C@@H](Cc2ccccc2)c2nc(-c3ccc(CC(=O)O)cc3)c[nH]2)CC1, the Ki (Plasma kallikrein) was 765 nM, the Ki (Coagulation factor VII) was greater than 10900 nM and the Ki (Coagulation factor X) was greater than 8180 nM. The Ki (Coagulation factor XI) was 150 nM.
With CC(C)CC(=O)Nc1cc(-c2ccc(C(N)=O)cc2C(=O)O)cc([C@@H]2C[C@](C)(c3ccccc3)c3cc(C(=N)N)ccc3N2)c1 the Ki (Plasma kallikrein) was 2 nM, the 2aPTT [1] was 2 µM and the Ki (Coagulation factor VII) was 630 nM. For the same molecule, the Ki (Coagulation factor X) was 340 nM and the Ki (Coagulation factor XI) was 0.2 nM.
With NC[C@H]1CC[C@H](C(=O)N[C@@H](Cc2ccccc2)c2nc(-c3cccc(CC(N)=O)c3)c[nH]2)CC1 the Ki (Plasma kallikrein) was 1900 nM, the Ki (Coagulation factor VII) was greater than 10900 nM and the Ki (Coagulation factor X) was greater than 8180 nM. The Ki (Coagulation factor XI) was 545 nM.
For CNC(=O)c1ccc(-c2c[nH]c([C@H](Cc3ccccc3)NC(=O)[C@H]3CC[C@H](CN)CC3)n2)cc1, the Ki (Plasma kallikrein) was 220 nM, the Ki (Coagulation factor VII) was greater than 10900 nM and the Ki (Coagulation factor X) was greater than 8180 nM. It also gave a Ki (Coagulation factor XI) of 350 nM.
With COC(=O)c1ccc(-c2c[nH]c([C@H](Cc3ccccc3)NC(=O)[C@H]3CC[C@H](CN)CC3)n2)cc1 the Ki (Plasma kallikrein) was 1920 nM, the Ki (Coagulation factor VII) was greater than 10900 nM and the Ki (Coagulation factor X) was greater than 8180 nM. The Ki (Coagulation factor XI) was 800 nM.
Molecule NC[C@H]1CC[C@H](C(=O)N[C@@H](Cc2ccccc2)c2nc(-c3ccc(C(=O)O)cc3)c[nH]2)CC1 (mixture of isomers) has a Ki (Plasma kallikrein) of 3820 nM, a Ki (Coagulation factor VII) greater than 10900 nM and a Ki (Coagulation factor X) greater than 8180 nM. It also gave a Ki (Coagulation factor XI) of 590 nM.
